SMILES strings stand for the structures. In brackets after ≈: the same amount, converted by molar mass. Bounds are passed on as bounds.

One series deals with HT-29. The series is described as follows: Cytotoxicity against human HT-29 cells after 7 days. Format: functional. The settings on record: for EC50: Homo sapiens, HT-29, 168 h, read-out: ED50 (the source's name). In outline:
(§1)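 Human solid tumor cell lines A-549 (lung carcinoma), MCF-7 (breast carcinoma) and HT-29 (colon adenocarcinoma) tested in seven-day cytotoxicity assays run at a cancer center cell culture laboratory, with adriamycin as positive control.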

Another series concerns A549. The series can be described thus: Cytotoxicity against human A549 cells after 7 days. Format: functional. The settings on record: for EC50: Homo sapiens, A549, 168 h, read-out: ED50 (the source's name). In outline:
as §1

Another series has as its system MCF7. The series is described as follows: Cytotoxicity against human MCF7 cells after 7 days. The settings on record: for EC50: Homo sapiens, MCF7, 168 h, read-out: ED50 (the source's name). Format: functional. In outline: as §1
Series [1] can be described thus: Toxicity against brine shrimp larvae. Format: organism-based. The settings on record: artemia, in vivo.

For the compound `CCCCCCCCCCCC[C@H](O)[C@@H]1CC[C@@H]([C@@H](O)CCCCCCC(O)CCCCC[C@@H](O)CC2=C[C@H](C)OC2=O)O1` (some centres undefined) [ANNOMONTACIN], the EC50 in the series with HT-29 stood at 0.00258 µg/mL (≈ 0.00413 µM); with A549 it was 0.00772 µg/mL (≈ 0.0124 µM); in the series with MCF7, 0.165 µg/mL (≈ 0.264 µM).
Take `CCCCCCCCCCCC[C@@H](O)[C@H]1CC[C@H]([C@H](O)CCCC[C@H](O)CCCCC[C@@H](O)CC2=CC(C)OC2=O)O1` (some centres undefined) [ANNONACIN]: in series [1], the LC50 – broadly, the concentration that kills 50% of the test population – was 0.23 µg/mL (≈ 0.385 µM). Further, the ED50 with HT-29 and in the series with A549 was less than 1 ×10⁻⁷ ug/ml in each case. Besides, the EC50 in the series on MCF7 was 0.0024 µg/mL (≈ 0.00402 µM).
For the compound `COc1cccc2c1C(=O)c1c(O)c3c(c(O)c1C2=O)C[C@@](O)(C(=O)CO)C[C@@H]3O[C@H]1C[C@H](N)[C@H](O)[C@H](C)O1` [DOXORUBICIN], the values for the EC50 with HT-29, with A549 and in the series on MCF7 were 0.00279 µg/mL (≈ 0.00513 µM), 0.0011 µg/mL (≈ 0.00202 µM) and 0.0228 µg/mL (≈ 0.0419 µM), respectively.
As for `CCCCCCCCCCCCCC[C@@H](O)[C@H](O)CC[C@H](O)[C@@H]1CC[C@@H](CCCCC[C@@H](O)CC2=C[C@H](C)OC2=O)O1` [GIGANTETROCIN A], in series [1], the 50% lethal concentration (LC50) is 1.4 µg/mL (≈ 2.35 µM). Also, the ED50 in the series on HT-29 was 4.1 ×10⁻⁵ ug/ml. Moreover, the EC50 in the series with A549 amounted to 0.25 µg/mL (≈ 0.419 µM); with MCF7, 0.63 µg/mL (≈ 1.06 µM).
As for `CCCCCCCCCCCCCCC(O)C(O)CC[C@H](O)[C@H]1CC[C@H](CCCCC[C@@H](O)CC2=C[C@H](C)OC2=O)O1` (some centres undefined) [GIGANTETRONENIN], the EC50 in the series on HT-29 was 0.0537 µg/mL (≈ 0.09 µM); with A549, 0.0047 µg/mL (≈ 0.00787 µM); in the series on MCF7, 0.603 µg/mL (≈ 1.01 µM).
Consider `CCCCCCCCCCCCCC[C@@H](O)[C@H]1CC[C@H]([C@H](O)CCCCC(O)CCCCC[C@@H](O)CC2=C[C@H](C)OC2=O)O1` (some centres undefined) [XYLOMATICIN], for which the median lethal concentration (LC50) in series [1] was determined as 0.11 µg/mL (≈ 0.176 µM). The EC50 in the series with HT-29 was 0.304 µg/mL (≈ 0.486 µM). For the same compound, the ED50 in the series with A549 turned out to be 1.54 ×10⁻⁴ ug/ml; with MCF7, 1.47 ×10⁻⁶ ug/ml.
In series [1], `CCCCCCCCCCCCCC[C@@H](O)[C@H]1CC[C@H]([C@H](O)CCCCCCC(O)CCC[C@@H](O)CC2=C[C@H](C)OC2=O)O1` (some centres undefined) [XYLOPIACIN] registered an LC50 of 0.49 µg/mL (≈ 0.784 µM). For the same compound, the EC50 in the series on HT-29 amounted to 0.111 µg/mL (≈ 0.178 µM). Also, the ED50 came out at 1.36 ×10⁻⁶ ug/ml with A549 and 1.39 ×10⁻⁷ ug/ml in the series with MCF7.
Consider `CCCCCCCCCCCC[C@@H](O)[C@H]1CC[C@H]([C@H](O)CCCCCCC(O)CCC[C@@H](O)CC2=C[C@H](C)OC2=O)O1` (some centres undefined) [XYLOPIANIN], for which the median lethal concentration (LC50) in series [1] turned out to be 0.33 µg/mL (≈ 0.553 µM). Also, the figures for the EC50 with HT-29, in the series with A549 and in the series on MCF7 were 6.63 µg/mL (≈ 11.1 µM), 0.0426 µg/mL (≈ 0.0714 µM) and 18.5 µg/mL (≈ 30.9 µM), respectively.

The record behind these values is ChEMBL document CHEMBL1149056, “Bioactive annonaceous acetogenins from the bark of Xylopia aromatica” (J Nat Prod, 1994).
